Screening results deposited in PubChem BioAssay by several laboratories.
The list is not random: actives were taken first. Their share in the collection is about 4.8%.
SF-1 act – activators of human nuclear receptor SF-1; CHO-K1 Gal4-SF-1 LBD luciferase reporter; % increase over DMSO SF-1-specific signal; activation, % at 10 µM; 1.9% of 65,000 active; AID 522;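 active = activation above the mean activation of all tested compounds plus 3 SD, cut at about 50% in these data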
Target sequence (Q13285 whole entry, looked up, the tested form may be a part): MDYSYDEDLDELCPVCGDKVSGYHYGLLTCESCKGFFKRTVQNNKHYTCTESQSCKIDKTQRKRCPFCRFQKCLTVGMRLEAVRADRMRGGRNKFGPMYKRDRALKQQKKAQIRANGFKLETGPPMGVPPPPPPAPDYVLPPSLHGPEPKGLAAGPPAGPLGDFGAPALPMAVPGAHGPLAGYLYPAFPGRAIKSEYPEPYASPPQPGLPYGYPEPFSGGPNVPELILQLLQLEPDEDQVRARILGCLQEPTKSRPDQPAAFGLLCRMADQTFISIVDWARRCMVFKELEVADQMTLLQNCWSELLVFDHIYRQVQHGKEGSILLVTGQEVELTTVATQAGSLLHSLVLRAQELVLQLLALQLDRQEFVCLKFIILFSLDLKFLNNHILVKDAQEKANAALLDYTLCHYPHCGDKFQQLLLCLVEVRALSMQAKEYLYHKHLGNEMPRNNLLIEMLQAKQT
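Compound – one dose, 10 µM compound, 1% DMSO · Test system – transient Gal4-SF-1 LBD reporter, CHO-K1 · Input – 4,000 cells in each well · Read-out basis – percent activation relative to DMSO median and mock-transfected background · Replicates – single measurement per compound · Technique – steady-glow luciferase luminescence, read after 15 min reagent incubation · Timing – 20 h compound treatment, 37 °C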
ERa coact pot – ER-alpha (human) coactivator binding potentiation; 1.3% of 86,000 active; AID 639; TR-FRET ERalpha-LBD/SRC-Cy5 coactivator binding, 2 h; 100 = basal binding, no effect; P03372; coactivator binding (% of control), % at 25.6 µM; in the data active = activity above about 200%;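 note: binding measured in presence of low estradiol as agonist stimulus; 0% = peptide alone without receptor and 100% = receptor with peptide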
RORa activator – RORA (human) activation. P35398. 1.5% of 65,000 active. activation, % at 10 µM. CHO-K1 Gal4-RORA LBD luciferase reporter, luminescence; percent increase over mock-subtracted basal signal;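 active = activation above the mean of all tested compounds plus 3 SD, cut at about 49% in these data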;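 note: 0% = DMSO-treated RORA cells and 100% = added signal equal to DMSO minus mock-transfected cells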
Pyk2 oligo antag – Pyk2 (human) oligomerization antagonism; Q14289; Q293 cells, Pyk2 FERM NanoBiT luminescence; stronger effect = lower value; z-score (the deposit names both 25 µM and 10 µM); 0.83% of 99,000 active; AID 1347419;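 active = Z-score of -3 or lower, scaled per plate to the spread of control and sample wells; inactive = z-score above -3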;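 note: negative z-score means lost luminescence so less FERM oligomerization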
ERb SRC1 inh – blocks coactivator binding to human estrogen receptor beta. 1.3% of 86,000 active. AID 633. Q92731. TR-FRET ER-beta LBD / SRC1-Cy5 peptide binding; receptor agonist-loaded with 1 µM estradiol. inhibition, % at 25.6 µM;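 active = compounds whose percent inhibition of the receptor-coactivator binding signal exceeds about 50% in the single-dose screen, limit read from the data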;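 note: 0% = receptor plus peptide wells without compound and 100% = peptide-only wells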
ERa coact inh – ER-alpha (human) coactivator binding inhibition. P03372. TR-FRET ER-alpha LBD / SRC-1 peptide, estradiol-bound. inhibition, % at 25.6 µM. 1.7% of 86,000 active. AID 629; in the data active = inhibition above about 50%;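 note: 0% = receptor plus peptide control and 100% = peptide only without receptor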
Active calls of the source: *; . = no result given; + = active, no number; [ ] = another dose, or the depositor's remark.

SMILES	SF-1 act	ERa coact pot	RORa activator	Pyk2 oligo antag	ERb SRC1 inh	ERa coact inh
CSc1ccc(CNc2ccccn2)cc1	17.4	112.5	61.4*	0.18	5.4	7.3
CCOC(=O)N1CCN(C(=O)CN(c2cccc(C(F)(F)F)c2)S(C)(=O)=O)CC1	-6.0	127.3	2.7	1.29	-1.9	-2.3
O=C(Nc1ccncc1)c1cn(-c2ccccc2)nc1-c1cccs1	.	228.8*[fluorescence artefact?]	.	-1.6	1.4	18.0
Cc1c(C(=O)N2CCCCC2)sc(NC(=O)C23CC4CC(CC(C4)C2)C3)c1C#N	.	123.6	.	-0.19	0.9	2.8
CCN1CCN(CC(=O)Nc2nc3ccc(OC)cc3s2)CC1	.	.	.	0.51	.	.
CCOC(=O)c1c(NC(=O)CSc2nncn2C)sc(C)c1C	.	110.8	.	0.8	-7.2	-5.3
CN(C)S(=O)(=O)N(CC(=O)Nc1ccccc1C(F)(F)F)c1ccccc1	2.1	67.0	1.2	.	33.9	69.8*[fluorescence artefact?]
NC(=O)C1(N2CCCCC2)CCN(c2nc(-c3ccc(Br)cc3)cs2)CC1	.	108.4	.	0.72	24.1	70.9*
Nc1cc(N)nc(SCc2ccccc2)n1	54.4*	98.8	20.7	0.84	-1.9	-5.8
CC(C)Cn1c(N)c(C(=O)CSc2nnnn2C)c(=O)n(C)c1=O	.	111.3	.	0.35	-6.2	5.9
CCc1nc(SCC(=O)N2CCCc3ccccc32)c2oc3ccccc3c2n1	.	133.5	.	-2.53	9.6	4.8
O=C(O)c1ccc(NC(CSCc2cccc(F)c2)C(=O)O)c([N+](=O)[O-])c1 (configuration not stated)	.	101.1	.	-0.58	-0.5	-11.0
Cn1c(NCc2c[nH]c3ccccc23)nc2ccccc21	77.6*	100.5	63.8*	-0.36	1.0	-9.2
COc1ccc(-c2noc(CSc3nc(-c4ccccc4)cc(=O)[nH]3)n2)cc1	.	241.6*[fluorescence artefact?]	.	0.06	15.3	-1.7
O=C(Nc1ccccc1OC(F)F)c1ccc(Br)o1	-4.4	111.6	-22.5	2.15	-14.6	-2.6
Cc1nc(N)sc1N=Nc1ccc(Br)cc1	.	88.6	.	-0.62	-5.0	-4.2
O=C(Nc1ccccc1)c1ccc(NC2CCCCC2)c(S(=O)(=O)N2CCOCC2)c1	.	111.1	.	-2.42	6.6	-0.5
CCCC(C)C(=O)NCc1ccccc1OC (configuration not stated)	2.3	102.7	15.4	0.15	10.8	-7.3
CNc1nc(-c2ccc(Cl)cc2)cs1	63.5*	99.9	47.1	0.26	-3.4	-3.2
N=c1c(C(=O)NCc2ccc(F)cc2)cc2c(=O)n3ccccc3nc2n1Cc1cccnc1	.	64.6	.	-0.86	21.6	71.4*
CN1CCN(C(=O)c2ccccc2-c2ccccc2C(=O)O)CC1	5.1	104.5	-8.4	0.34	7.2	1.3
COc1ccccc1/C=N/N(C(C)=O)c1nc(-c2ccc(F)cc2)cs1	.	.	.	-0.39	.	.
COc1ccc(-c2nnc(SCC(=O)c3cc(C)n(Cc4cccs4)c3C)o2)cc1	-11.6	302.8*	7.1	0.66	37.6	52.4*[fluorescence artefact?]
CCOC(=O)c1c(NC(C)=O)sc2c1CCC(C=O)=C2Sc1ccccc1	.	70.6	.	-3.51*	4.8	-4.2
O=C(NCc1ccc2c(c1)OCO2)c1nnc(Cc2ccc(Cl)cc2)o1	4.5	116.7	-14.7	.	-3.0	-3.3
SMILES	SF-1 act	ERa coact pot	RORa activator	Pyk2 oligo antag	ERb SRC1 inh	ERa coact inh
O=C(CN(c1ccc(F)cc1)S(=O)(=O)c1ccc2c(c1)OCCO2)N1CCOCC1	15.3	103.2	-6.8	.	-2.0	8.3
O=C(Cc1cccc2ccccc12)N/N=C/c1ccc(F)cc1	.	.	.	-0.14	.	.
O=C(Nc1ccccc1)c1ccc(N2CCN(c3ccccc3)CC2)c(S(=O)(=O)N2CCOCC2)c1	.	405.4*[fluorescence artefact?]	.	0.21	25.7	31.4
COc1ccc(-c2cc(C3CCN(c4ccc(C(C)=O)cc4[N+](=O)[O-])CC3)[nH]n2)cc1	.	.	.	-3.25*	.	.
Cn1c(C(=O)NCc2cccs2)cc2oc3ccccc3c21	54.5*	.	59.6*	-0.54	.	.
Cc1ccc(-c2nn(CC(=O)NC(C)c3ccccc3)c(=O)c3ccccc23)cc1 (configuration not stated)	.	207.5*[fluorescence artefact?]	.	-0.81	1.4	27.0
COc1ccc(NC(=O)c2cccs2)cc1NC(=O)c1ccco1	.	91.7	.	-0.03	-4.9	-1.6
CC1(C)NC(=O)N(CC(=O)Nc2nc(-c3ccc(F)cc3)cs2)C1=O	.	.	.	-1.01	.	.
CC(NC(=O)CCSc1nc(-c2ccc3c(c2)OCO3)cc(C(F)(F)F)n1)c1ccccc1 (configuration not stated)	.	57.4	.	0.05	46.3	90.1*
Cc1nc2scc(-c3cccs3)c2c(=O)n1CC(=O)O	.	.	.	0.17	.	.
Cc1occc1C(=O)Nc1ccccc1NC(=O)c1ccoc1C	19.5	115.8	-27.6	0.12	54.8*	57.8*
CCOC(=O)c1cc2ccccc2n1CCN(CC)CC	.	102.5	.	0.47	-6.5	52.0*
CCCCOc1ccc(-c2ncc(Cl)cn2)cc1	25.4	130.0	-1.9	0.73	5.4	7.5
CCC1(C)N(O)C(C)(C)C(c2ccc(F)cc2)=[N+]1[O-] (configuration not stated)	.	101.1	.	-0.19	24.8	-3.4
CCCc1nc2ccccc2c(C(=O)OCC(=O)Nc2ccc(S(=O)(=O)N3CCOCC3)cc2)c1CC	.	105.8	.	-4.55*	-1.8	2.1
Cc1nc(SCC(=O)NCc2ccccc2)c2oc3ccccc3c2n1	.	+[fluorescence artefact?]	.	-1.34	-12.3	-0.4
Cn1ccnc1SCC(=O)Nc1sccc1C#N	8.8	43.0	-1.2	-0.27	39.2	66.8*[fluorescence artefact?]
Cn1c(=O)[nH]c(=O)c2[nH]c(CN3CCN(Cc4ccccc4)CC3)nc21	14.8	123.8	4.2	.	-16.1	-8.0
c1cncc(-c2nc(NCC3COc4ccccc4O3)c3ccccc3n2)c1 (configuration not stated)	.	90.2	.	-3.8*	-2.4	-0.7
O=C1CN(C(=O)COC(=O)C23CC4CC(CC(O)(C4)C2)C3)c2ccccc2N1	0.3	103.1	-10.5	-0.57	5.2	0.3
COc1ccc(-n2ncc3c(Nc4cccc(C)c4)ncnc32)cc1	80.0*	110.5	29.9	-1.44	-3.2	-2.5
C=C(C)C1CCC(C)=C1COC(=O)Nc1ccccc1 (configuration not stated)	-26.8	.	1.5	0.21	.	.
Cc1ccc(-n2nc(C)c(C3C(C#N)=C(N)OC4=C3C(=O)CC(C)(C)C4)c2Cl)cc1 (configuration not stated)	57.0*	98.1	30.0	.	-13.2	3.7
Cc1cc(C)c2c(CC(=O)N(CCC#N)Cc3cccnc3)coc2c1	3.1	113.5	-16.6	0.83	-2.5	-2.8
O=C(Nc1ccc(-c2nc3ccccc3o2)cc1)c1ccc2c(c1)OCO2	-17.4	184.8	-5.8	2.13	43.8	57.2*[fluorescence artefact?]
